From the array DNA melting data of Ke et al. (doi:10.1101/2024.01.08.574731)

Assays:
[1] = folding enthalpy; higher = less favourable; fluorescence melt of hairpins on a sequencing array, two-state fit; conditions: sodium 0.088 M
Method in brief: (§1)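 In 50 mM Na-HEPES pH 8.0 containing 25 mM NaCl, hairpins from the library on a sequenced MiSeq flow cell were imaged for Cy3 fluorescence at 2.5 °C steps up to 60 °C, with Cy3 and quencher oligos annealed. After normalisation to pre-quench Cy3 and to control constructs, two-state fits with bootstrapping gave melting temperature and folding enthalpy. Four replicates were combined by inverse-variance weighting, and fitted temperatures were shifted up by 9.35 °C to match UV melts.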

[2] = melting temperature; fluorescence melt of hairpins on a sequencing array, two-state fit, raised by 9.35 °C to match UV melts; conditions: sodium 0.088 M
Method in brief: as §1

GCGATAGCGAAAGCTCGC (((..(((....)))))) gave a folding enthalpy [1] of -18.5 kcal/mol and a Tm [2] of 51.5 °C.

Work on GGCACCGAAAGGTGAGCC ((((((....)))..))) yielded a folding enthalpy [1] of -13.3 kcal/mol and a Tm [2] of 52.6 °C.

GCTTAAGGAAACTCAAGC ((((.((....)).)))) showed a folding enthalpy [1] of -17.8 kcal/mol and a Tm [2] of 28.3 °C.

Work on GGCATGGGAAACTGTGCC ((((..(....)..)))) yielded a folding enthalpy [1] of -29.8 kcal/mol and a Tm [2] of 48.2 °C.

GGGTTGGGAAACTAACCC (((((.(....).))))) gave a folding enthalpy [1] of -40.6 kcal/mol and a Tm [2] of 50.6 °C.

For GCGGGTGCCGC ((((...)))), the folding enthalpy [1] was -23.3 kcal/mol and the Tm [2] was 55.9 °C.

GCAACTGGAAACAGCTGC (((.(((....))).))) gave a folding enthalpy [1] of -35.8 kcal/mol and a Tm [2] of 46.2 °C.

Work on GTACTAGAAATAGTAC ((((((....)))))) yielded a folding enthalpy [1] of -27.2 kcal/mol and a Tm [2] of 42.4 °C.

Sequence GTACCAGGAAACTGATAC (((.(((....))).))) has a folding enthalpy [1] of -26.6 kcal/mol and a Tm [2] of 31.4 °C.

In the case of GAAACGGGAAACCATTTC ((((.((....)).)))), the folding enthalpy [1] is reported as -21.5 kcal/mol and the Tm [2] is reported as 28.8 °C.

Sequence GGCGGCGAAAGCCATGCC ((((((....)))..))) has a folding enthalpy [1] of -16.5 kcal/mol and a Tm [2] of 59.8 °C.

With GCTATTGGAAACAACAGC (((.(((....))).))) the folding enthalpy [1] was -16.9 kcal/mol and the Tm [2] was 33.7 °C.

In the case of CGGTCGGAAACGACTCCG ((((((....)))..))), the folding enthalpy [1] is reported as -13.3 kcal/mol and the Tm [2] is reported as 33.9 °C.

For GGTCCAGGAAACTGGGTC (..((((....))))..), the folding enthalpy [1] was -15.3 kcal/mol and the Tm [2] was 39.5 °C.

Sequence GAGGCCGAAAGGCGCTC ((((((....))).))) has a folding enthalpy [1] of -13.8 kcal/mol and a Tm [2] of 57 °C.

Work on GTCGTACCGAAAGGTGAC (((..(((....)))))) yielded a folding enthalpy [1] of -18.6 kcal/mol and a Tm [2] of 42.8 °C.

GGTTCCGAAAGGAAAACC ((((((....)))..))) gave a folding enthalpy [1] of -18.5 kcal/mol and a Tm [2] of 43.6 °C.

GCGGAACACCGC ((((....)))) showed a folding enthalpy [1] of -23.2 kcal/mol and a Tm [2] of 54.6 °C.

GCGTATCGAAAGATGCGC (((.(((....))).))) showed a folding enthalpy [1] of -43.8 kcal/mol and a Tm [2] of 66.3 °C.

GCGAGTGTTCGC ((((....)))) gave a folding enthalpy [1] of -14.4 kcal/mol and a Tm [2] of 49 °C.

For GCATAGGGAAACCTATGC (((((((....))))))), the folding enthalpy [1] was -44.2 kcal/mol and the Tm [2] was 61.7 °C.

Sequence GTCACCGAAAGGTGAGAC ((((((....)))..))) has a folding enthalpy [1] of -10.3 kcal/mol and a Tm [2] of 48 °C.

In the case of GGCGTACCGAAAGGTGCC (((..(((....)))))), the folding enthalpy [1] is reported as -33.2 kcal/mol and the Tm [2] is reported as 54.7 °C.

For GCCAATTCGAAAGAAGGC (((..(((....)))))), the folding enthalpy [1] was -20.6 kcal/mol and the Tm [2] was 38 °C.

Sequence GCGTTTGTACGC ((((....)))) has a folding enthalpy [1] of -25.4 kcal/mol and a Tm [2] of 54.9 °C.

In the case of GCATCCTCGAAAGAGTGC (((..(((....)))))), the folding enthalpy [1] is reported as -19.1 kcal/mol and the Tm [2] is reported as 33.1 °C.

With GCAGCCGGAAACGGCCGC ((.((((....)))).)) the folding enthalpy [1] was -17.2 kcal/mol and the Tm [2] was 58.9 °C.

For GTAGAGCGAAAGCTTAC (((.(((....)))))), the folding enthalpy [1] was -12.8 kcal/mol and the Tm [2] was 38.5 °C.

With GACGTAGGAAACTACACC (..((((....))))..) the folding enthalpy [1] was -10.2 kcal/mol and the Tm [2] was 25.2 °C.

GCGAGGAGTCGC ((((....)))) gave a folding enthalpy [1] of -13.4 kcal/mol and a Tm [2] of 52.8 °C.

Work on GCGTTAGCACGC ((((....)))) yielded a folding enthalpy [1] of -8.5 kcal/mol and a Tm [2] of 61.7 °C.

In the case of GCGTGGTCGAAAGACCGC (((..(((....)))))), the folding enthalpy [1] is reported as -10.9 kcal/mol and the Tm [2] is reported as 53.2 °C.

In the case of GAATAGCGAAAGCTGTTC (((.(((....))).))), the folding enthalpy [1] is reported as -39.9 kcal/mol and the Tm [2] is reported as 51.5 °C.

For GGCAGCGAAAGCTCGCC ((((((....))).))), the folding enthalpy [1] was -22.5 kcal/mol and the Tm [2] was 61.4 °C.

For GTTAGCGAAAGCTGTAAC ((((((....)))..))), the folding enthalpy [1] was -9.81 kcal/mol and the Tm [2] was 31.6 °C.

GGCAGAGGAAACTCCGCC (((.(((....))).))) gave a folding enthalpy [1] of -28.1 kcal/mol and a Tm [2] of 47.5 °C.

GCAAGTGGAAACACCTGC (((.(((....))).))) gave a folding enthalpy [1] of -25.3 kcal/mol and a Tm [2] of 40.5 °C.

In the case of GGCTCCGGAAACGGAGTC (.(((((....))))).), the folding enthalpy [1] is reported as -30.1 kcal/mol and the Tm [2] is reported as 60.8 °C.

For GCGTTTCGACGC ((((....)))), the folding enthalpy [1] was -28.6 kcal/mol and the Tm [2] was 55.9 °C.

Sequence GATCTGGTCCAGATC ((((((...)))))) has a folding enthalpy [1] of -33.4 kcal/mol and a Tm [2] of 50.8 °C.

GATGCCGGAAACGGCGTC ((.((((....)))).)) showed a folding enthalpy [1] of -21.2 kcal/mol and a Tm [2] of 62.6 °C.

With GATGACGAAAGTCATC ((((((....)))))) the folding enthalpy [1] was -36.3 kcal/mol and the Tm [2] was 67.4 °C.

For GGACACGAAAGTGGATCC ((((((....)))..))), the folding enthalpy [1] was -15.6 kcal/mol and the Tm [2] was 40.3 °C.

GCCCCCTCGAAAGAGGGC (((..(((....)))))) showed a folding enthalpy [1] of -6 kcal/mol and a Tm [2] of 37.6 °C.

GTTCTGGGAAACTAGAAC (((((.(....).))))) showed a folding enthalpy [1] of -29.6 kcal/mol and a Tm [2] of 42.9 °C.

GCGATAGAAATATCGC ((((((....)))))) showed a folding enthalpy [1] of -41.7 kcal/mol and a Tm [2] of 58.3 °C.

For CGCGGACAAATCCGCG ((((((....)))))), the folding enthalpy [1] was -40.8 kcal/mol and the Tm [2] was 60.9 °C.

In the case of GGTTCAGAAATGAACC ((((((....)))))), the folding enthalpy [1] is reported as -38.8 kcal/mol and the Tm [2] is reported as 54.6 °C.

Sequence GCCGGCGAAAGCCCTGGC ((((((....)))..))) has a folding enthalpy [1] of -16.2 kcal/mol and a Tm [2] of 56.6 °C.

GTTACCCCGAAAGGGAAC (((..(((....)))))) gave a folding enthalpy [1] of -16.5 kcal/mol and a Tm [2] of 32.9 °C.

Sequence GCATACGAAAGTACGTGC ((((((....)))..))) has a folding enthalpy [1] of -18.1 kcal/mol and a Tm [2] of 34.4 °C.

GCGATTTTTCGC ((((....)))) gave a folding enthalpy [1] of -27.2 kcal/mol and a Tm [2] of 53.1 °C.

For GATCTCAATTGAGATC ((((((....)))))), the folding enthalpy [1] was -38 kcal/mol and the Tm [2] was 53.1 °C.

In the case of GTGTCACGAAAGTGGCAC (((.(((....))).))), the folding enthalpy [1] is reported as -37.1 kcal/mol and the Tm [2] is reported as 67.3 °C.

Sequence GCTTAGCGAAAGCAAGGC ((.(.((....)).).)) has a folding enthalpy [1] of -13.5 kcal/mol and a Tm [2] of 38.1 °C.

GACGTGGGAAACTGCGTC ((((..(....)..)))) gave a folding enthalpy [1] of -24.6 kcal/mol and a Tm [2] of 47.6 °C.

GATCTGGAACCAGATC ((((((....)))))) showed a folding enthalpy [1] of -38.5 kcal/mol and a Tm [2] of 53.9 °C.

GATCACACTCGTGATC ((((((....)))))) showed a folding enthalpy [1] of -40.6 kcal/mol and a Tm [2] of 57.4 °C.

With GAAGGACGAAAGTCTTTC (((.(((....))).))) the folding enthalpy [1] was -25 kcal/mol and the Tm [2] was 46.3 °C.

GTTCAACGAAAGTTAAAC (((.(((....))).))) gave a folding enthalpy [1] of -18.6 kcal/mol and a Tm [2] of 30.7 °C.
